Measurements of several laboratories.
Lines come from different studies, so protocols differ.
TBXA2R: Thromboxane A2 receptor (TBXA2R, Homo sapiens, UniProt P21731)
CNR1: Cannabinoid receptor 1 (CNR1, Homo sapiens, UniProt P21554)
PFF0160c: Dihydroorotate dehydrogenase (quinone), mitochondrial (PFF0160c, Plasmodium falciparum, UniProt Q08210)

Structure (SMILES) | target | effect on | action | technique | notes | endpoint | result
CNC(=O)c1ccc(-c2cnn3ccc(C(=O)N(C)c4ccc(Cl)c(C(=O)OC)c4)cc23)cc1 | TBXA2R | cell-free assay |  |  |  | IC50 | > 30000 nM
CCC(CC)(NC(=O)c1ccc(C2CC2)c(Cc2ccc(F)cc2)n1)C(=O)NCCOCCOCCNC(=O)c1ccc2c(c1)C1(OC2=O)c2ccc(N(C)C)cc2[Si](C)(C)c2cc(N(C)C)ccc21 | CNR1 | ligand displacement |  | radioligand | cell membranes | Ki | 462 nM
C=CCCCn1c(O)c(N=NC(=O)c2ccccc2)c2ccccc21 | CNR1 | ligand displacement |  | radioligand | cell membranes | Ki | 1660 nM
CCCCCc1cc(O)c2c(c1)OC(C)(CCC=C(C)C)C=C2 (stereo not shown) | CNR1 | cell-free assay |  |  |  | Ki | > 1000 nM
COC(=O)c1cc(N(C)C(=O)c2ccn3ncc(-c4ccc(C(=O)O)cc4)c3c2)ccc1Cl | TBXA2R | cell-free assay |  |  |  | IC50 | > 30000 nM
CCn1cc(C)c2c([C@@H](N)c3ccc(C(F)(F)F)nc3)n(C)nc2c1=O | PFF0160c | enzyme activity | inhibitor |  |  | IC50 | 1000 nM
O=C(N=Nc1c(O)n(CC2CCCCC2)c2ccccc12)c1ccccc1 | CNR1 | ligand displacement |  | radioligand | cell membranes | Ki | 70.8 nM
Cn1nc2c(=O)n(C3CC3)ncc2c1[C@](O)(c1ccc(C(F)(F)F)c(C#N)c1)C(F)(F)F | PFF0160c | enzyme activity | inhibitor |  |  | IC50 | 25.1 nM
C=C1CC/C=C(\C)CC[C@@H]2[C@@H]1CC2(C)C | CNR1 | ligand displacement |  | radioligand |  | Ki | > 10000 nM
CC[C@@](O)(c1cnc(C(F)(F)F)c(Cl)c1)c1c2ccn(C3CC3)c(=O)c2nn1C | PFF0160c | enzyme activity | inhibitor |  |  | IC50 | 12.6 nM
C=C/C=C/CCN1CCC(O)(c2cccc(Br)c2)C1 (stereo not shown) | 5-hydroxytryptamine receptor 2A (HTR2A, Homo sapiens, UniProt P28223) | calcium signal | antagonist |  |  | IC50 | 15900 nM
Cc1c(Cc2ccc(C(F)(F)F)cc2)n[nH]c1C(=O)NC1CC1 | PFF0160c | enzyme activity | inhibitor |  |  | IC50 | > 30000 nM
O=C(N=Nc1c(O)n(CCCCCF)c2ccccc12)c1ccccc1 | CNR1 | β-arrestin recruitment | agonist |  |  | EC50 | 1820 nM
